Screening data: PubChem, Broad Institute
E-sel inducer – induces E-selectin expression in human endothelial cells; activation, % at 7.58 µM; 0.37% of 260,000 active; HUVEC E-selectin immunofluorescence imaging; normalized: neutral wells 0, TNF-alpha wells 100; P16581;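 active means mean E-selectin-positive cell signal at least 10% of the positive control, reached in at least 60% of replicates, without over 20% cell loss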
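System: HUVEC / Compound: single concentration / Signal: immunofluorescence imaging / Read-out: percent E-selectin-positive cells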
RAD54 inh – inhibitors of human RAD54 branch migration | Q92698 | RAD54 Holliday junction branch migration, FAM/BHQ fluorescence | 0.14% of 360,000 active | inhibition, % at 10.4 µM;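 active means mean normalized replicate activity at least 40 and at least half of replicates scoring 40 or more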;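 further: 0% = median of neutral control wells and 100% = median of positive control wells; inhibitors cause a drop in the FAM fluorescence signal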
RAD52 anneal inh – blocks human RAD52 DNA annealing; inhibition, % at 18.7 µM; P43351; 0.46% of 360,000 active; recombinant RAD52 DNA annealing, FRET fluorescence; AID 651710;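 active means every replicate showing at least 50% inhibition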
Target sequence (P43351 whole entry, looked up): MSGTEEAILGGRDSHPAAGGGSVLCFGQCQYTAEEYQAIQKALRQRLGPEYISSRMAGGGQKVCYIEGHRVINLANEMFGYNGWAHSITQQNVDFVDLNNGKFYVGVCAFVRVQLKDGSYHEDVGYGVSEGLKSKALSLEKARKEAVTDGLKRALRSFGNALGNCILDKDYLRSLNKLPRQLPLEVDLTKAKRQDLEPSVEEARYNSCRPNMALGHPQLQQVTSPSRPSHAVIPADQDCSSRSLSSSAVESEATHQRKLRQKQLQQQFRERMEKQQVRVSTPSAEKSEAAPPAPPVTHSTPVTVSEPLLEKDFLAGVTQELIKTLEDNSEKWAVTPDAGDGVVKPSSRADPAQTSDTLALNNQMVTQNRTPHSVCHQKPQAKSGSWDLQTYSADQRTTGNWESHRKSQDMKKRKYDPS
PglD DTNB – inhibitors of Campylobacter jejuni PglD acetyltransferase; purified PglD enzyme, DTNB colorimetric CoA detection; inhibition, % at 12.5 µM; 0.098% of 360,000 active; AID 602405; in the data active means inhibition above about 16%, passing the limit was not always enough
Ecoli rRNA inh – inhibitors of bacterial rRNA selective over humanized ribosomes; AID 720706; E. coli WT GFP vs humanized-ribosome RFP mutants, fluorescence, 24 h; hits give low values; DMSO median 0, no signal -100; GFP signal change (wild-type ribosome), % (concentration not given with the values); 1.6% of 350,000 active;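 active means significant combined selectivity score with lowered wild-type GFP, culture density cut under 30%, mutant RFP and density less affected; inactive means any of these conditions unmet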
XiGFP reactiv – activators of X-chromosome reactivation in mouse fibroblasts | 0.055% of 360,000 active | XiGFP mouse fibroblasts, % GFP-positive cells imaging, 3 d; cells co-treated with 5-aza-dC sensitizer; scaled so ellipticine positive control = 100% | activation, % at 7.58 µM;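 active means mean normalized replicate activation at least 10% and every replicate at or above 10%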;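 further: 0% = median of on-plate neutral control wells and 100% = ellipticine 6 µM median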
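Assay system – SV40-immortalized XiGFP fibroblast cells, line 68-5-11 · Buffer or medium – DMEM supplemented with 5-aza-dC as sensitizing agent · Dosing – one concentration, pinned · Benchmarks – positive control ellipticine, 6 µM final · Times – 3 days compound exposure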
Starred values were filed as active, the others as inactive; i = inactive; nt = not tested or not shown; ! = not confirmed by another sample. A selection: hits, their analogues and other compounds. The true share with any hit is near 2%.

SMILES	E-sel inducer	RAD54 inh	RAD52 anneal inh	PglD DTNB	Ecoli rRNA inh	XiGFP reactiv
Cc1cccc(NC(=O)c2cc(-c3ccc(C)c(C)c3O)n[nH]2)c1	1.2	-1.6	-21.0	-8.9	-17.0*	0.0
CN(C)C(=O)c1cccc(-c2ccc3c(c2)[C@H]2[C@H](CCN2C(=O)C2CCCCC2)[C@H](CO)N3)c1	0.1	-25.5	nt	0.0	-5.6	-0.1
C[n+]1c(-c2ccccc2)cc2c(=Cc3ccccc3)c3ccccc3n21	220.4*	nt	-1.7	nt	-43.4	1.1
COC(=O)c1c(C)[nH]c(C(=O)C(C)OC(=O)C2CC(=O)N(c3ccc(C)cc3)C2)c1C (stereo unspecified)	nt	-1.1	-43.3	-1.2	-22.7*	-0.1
C/C=C/c1ccc([C@@H]2[C@@H](CN(C)C(=O)C3CC3)N(C(=O)CC)[C@H]2CO)cc1	-0.1	-9.6	nt	-1.5	1.3	-0.1
C[C@H]1CN([C@@H](C)CO)C(=O)c2cc(-c3cccc(F)c3)cnc2O[C@H]1CN(C)C(=O)c1ccccn1	0.1	5.9	20.2	-1.9	3.4	-0.8
COc1ccc(C(C)=NNc2ccc([N+](=O)[O-])cc2S(=O)(=O)Nc2ccccc2C(=O)O)c(OC)c1	-0.6	4.1	-22.3	5.5	-20.1*	0.0
Cc1cc2c(=Cc3ccc(N(C)C)cc3)c3ccccc3n2[n+]1C	49.0*	nt	-64.8	nt	-47.6	0.1
O=C(Nc1ccc2c(c1)CCC2)c1ccccc1F	nt	nt	nt	nt	nt	0.6
CCOc1ccc(Nc2ccnc3cc(Cl)ccc23)cc1	0.0	-7.7	2.0	-2.2	6.7	0.5
Oc1ccc(Cl)cc1CNCc1cccc2ccccc12	-0.1	5.6	-11.1	-2.9	-23.5*	0.1
Cc1ccc(Cl)cc1NC(=S)N(Cc1ccccc1)Cc1cccnc1	nt	nt	-51.0	nt	-26.1*	0.1
C[C@@H]1CN([C@@H](C)CO)C(=O)c2cc(-c3ccccc3)cnc2O[C@@H]1CN(C)C(=O)Cc1cccnc1	1.1	8.1	-6.9	1.4	1.8	-1.3
Cn1cc(/C=C/c2cc[n+](C)cc2)c2cc(F)ccc21	nt	i	i	3.8	63.7	nt
O=C1C(=Cc2cccs2)Oc2ccccc21	0.4	-2.8	-6.6	-0.6	-18.9*	0.0
COc1ccc(Nc2n[nH]c(N)c2C(N)=O)cc1	28.1*	nt	-3.8	nt	7.4	nt
CC(=O)Nc1ccc(C=NNc2ccc([N+](=O)[O-])cc2S(=O)(=O)Nc2ccccc2C(=O)O)cc1	nt	-22.9	-29.1	-0.7	-5.9	0.7
COc1ccc(CN(C)C[C@H]2OCCCC[C@@H](C)Oc3ccc(NC(=O)Nc4ccc(C(F)(F)F)cc4)cc3C(=O)N([C@@H](C)CO)C[C@@H]2C)cc1	nt	-12.2	50.1*	-3.5	-14.0	-0.1
C[C@@H]1CCCCO[C@@H](CN(C)Cc2ccccc2)[C@@H](C)CN([C@H](C)CO)C(=O)c2cc(NS(=O)(=O)c3cccs3)ccc2O1	nt	-0.2	5.9	-175.8	1.0	0.0
CC(=O)N(C)C[C@H]1Oc2ncc(C3=CCCC3)cc2C(=O)N([C@H](C)CO)C[C@H]1C	0.2	0.9	12.4	1.2	-0.1	0.0
C[C@@H]1CCCCO[C@H](CN(C)Cc2ccc3c(c2)OCO3)[C@@H](C)CN([C@@H](C)CO)C(=O)c2cc(NC(=O)Nc3cccc4ccccc34)ccc2O1	0.3	-2.0	nt	2.8	-27.8	0.0
COCC(=O)Nc1ccc2c(c1)OC[C@@H](C)N(C)C[C@H](C)[C@@H](OC)CN(C)C2=O	0.2	8.5	5.0	6.1	0.6	0.3
O=C(Nc1nnc(C2=COCCO2)o1)c1ccc(Cc2ccccc2)cc1	0.9	nt	-9.0	nt	-46.3*	-0.1
CCN(CC)Cc1cc(Nc2c3ccccc3nc3c4ccccc4n(C)c23)cc(CN(CC)CC)c1O	0.2	nt	106.0*	nt	-23.4	0.1
